# Variants at the floor of the assay were thinned out.
# B1: tRNA (parent)
# chain: CUCUCGGUAGCCAAGUUGGUUUAAGGCGCAAGACUUUAAUUUAUCACUACGAAAUCUUGAGAUCGGGCGUUCGACUCGCCCCCGGGAGAUUUUUUCCUCGAGCAA
# Variants of: B1
# Assay: nonsense suppression (GFP-seq) (ratio to wild type); higher = more function; SUP4oc tRNA, yeast GFP reporter sort-seq
# Procedure, shortened: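 Yeast were grown in raffinose/galactose medium with 80 mg/L adenine, each strain bearing a genome-integrated ochre-suppressor tRNA variant from a ~3% random-mutation library, a galactose-driven GFP ochre reporter, and RFP. After sorting into GFP/RFP bins, every bin was sequenced on an Illumina platform at phred ≥30. The GFPSEQ value, a measure of nonsense suppression, is the weighted bin median GFP/RFP relative to the unmutated parent tRNA, using each variant's estimated cell share per bin as the weight. Only variants with ≥100 reads and ≥30 cells were included.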
row,Variant,nonsense suppression
1,CUCUCGGUAGCCAAGUUGGUUUAAGGCGCAAGUCUUUAAUUUAUCACUACGAAAGCUUGAGAUCGGGCGUUCGACUCGCCCCCGGGAGAUUUUUUCCUCGAGCAA,0.167
2,CUCUCGGUAGCCAAGUUGGUUUAAGGCGCAAGGCUUUAAUUUAUCACUACGAAAUCAUGAGAUCGGGCGUUCGACCCGCCCCCGGGAGAUUUUUUCCUCGAGCAA,≤ 0.026
3,CUCUCGGUAGCCAAGUUGGUUUAAGGCGCAAGAAUUUAAUUUAUCACUACGAAAUCUUGAGAUCGGGCGUUCGACUCGCCCCCGGGGGAUUUUUUCCUCGAGCAA,≤ 0.026
4,CUCUCGGUAGCCAAGUUGGUUUAAGGCGCAAGUCUUUAAUUUAUCACUACGAAAUCUUGAGAUCGGGCGUUCGAAUCGCCCCCGGGAGAUUUUUUCCUCGAGCAA,0.192
5,CUCUCGGUAGCCAAGUUGGUUUAAGGCGCAAGUUUUUAAUUUAUCACUACGAAAUCUUGAGAUCGGGCGUUCGACUCGCCCCCGGGAGAUUUUUUCCUCGAGCAA,≤ 0.026
6,CUCUCGGUAGCCAAGUUGGUUUAAGGCGCAAGAGUUUAAUUUAUCACUACGAAAUCAUGAGAUCGGGCGUUCGACUCGCCCCCGGGAGAUUUUUUCCUCGAGCAA,≤ 0.026
7,CUCUCGGUAGCCAAGUUGGUUUAAGGCGCAAGGCUUUAAUUUAUCACUACGAAAUCUUGAGAUCGGGCGUUCGACCCGCCCCCGGGAGAUUUUUUCCUCGAGCAA,0.0419
8,CUCUCGGUAGCCAAGUUGGUUUAAGGCGCAAGGCUUUAAUUUAUCACUACGAAAUCUUGAGAUCGGGCGUUCGACGCGCCCCCGGGAGAUUUUUUCCUCGAGCAA,≤ 0.026
9,CUCUCGGUAGCCAAGUUGGUUUAAGGCGCAAGAAUUUAAUUUAUCACUACGAAAUCUUGAGAUCGGGCAUUCGACUCGCCCCCGGGAGAUUUUUUCCUCGAGCAA,≤ 0.026
10,CUCUCGGUAGCCAAGUUGGUUUAAGGCGCAAGGCUUUAAUUUAUCACUACGAAAACUUGAGAUCGGGCGUUCGCCUCGCCCCCGGGAGAUUUUUUCCUCGAGCAA,≤ 0.026
11,CUCUCGGUAGCCAAGUUGGUUUAAGGCGCAAGGCUUUAAUUUAUCACUACGAAAUCUUGAGAUCGGGCGUUCGACUCGUCCCCGGGAGAUUUUUUCCUCGAGCAA,0.0403
12,CUCUCGGUAGCCAAGUUGGUUUAAGGCGCAAGAAUUUAAUUUAUCACUACGAAUUCUUGAGAUCGGGCGUACGAAUCGCCCCCGGGAGAUUUUUUCCUCGAGCAA,≤ 0.026
13,CUCUCGGUAGCCAAGUUGGUUUAAGGCGCAAGAGUUUAAUUUAUCACUACGAAAUCUUGAGAUCGGGCGUGCGACUCGCCCCCGGGAGAUUUUUUCCUCGAGCAA,≤ 0.026
14,CUCUCGGUAGCCAAGUUGGUUUAAGGCGCAAGAGUUUAAUUUAUCACUACGAAAUCUUGAGAUCGGGCCUUCGACUCGCCCCCGGGAGAUUUUUUCCUCGAGCAA,≤ 0.026
15,CUCUCGGUAGCCAAGUUGGUUUAAGGCGCAAGAGUUUAAUUUAUCACUACGAAACCUUGAGAUCGGGCGUUCGACUCGCCCCCGGGAGAUUUUUUCCUCGAGCAA,0.276
16,CUCUCGGUAGCCAAGUUGGUUUAAGGCGCAAGUCUUUAAUUUAUCACUACGAAAUCUUGAGAUCGGGCCUUCAACUCGCCCCCGGGAGAUUUUUUCCUCGAGCAA,≤ 0.026
17,CUCUCGGUAGCCAAGUUGGUUUAAGGCGCAAGGCUUUAAUUUAUCACUACGAAAUCUUAAGAUCGGGCGUUCGACUAGCCCCAGGGAAAUUUUUUCCUCGAGCAA,≤ 0.026
18,CUCUCGGUAGCCAAGUUGGUUUAAGGCGCAAGGCUUUAAUUUAUCACUACGAAAUCUUGACAUCGGGCGUUCGACUCGCCCCCGGGAGAUUUUUUCCUCGAGCAA,0.034
19,CUCUCGGUAGCCAAGUUGGUUUAAGGCGCAAGGCUUUAAUUUAUCACUACGAAAUCUUGAUAUCGGGCGUUCGACUCGCCCCCGGGAGAUUUUUUCCUCGAGCAA,0.119
20,CUCUCGGUAGCCAAGUUGGUUUAAGGCGCAAGGCUUUAAUUUAUCACUACGAAAUCUUGAAAUCGGGCGUUCGACUCGCCCCCGGGAGAUUUUUUCCUCGAGCAA,0.0709
21,CUCUCGGUAGCCAAGUUGGUUUAAGGCGCAAGGCUUUAAUUUAUCACUACGAAAUCUUGAGAUCGGGCGUUCGACUCGCCCCCGGCAGAUUUUUUCCUCGAGCAA,0.0374
22,CUCUCGGUAGCCAAGUUGGUUUAAGGCGCAAGAGUUUAAUUUAUCACUACGAAAUCUUGAGAUCGGGCGUUCGACUCACCGCCGGGAGAUUUUUUCCUCGAGCAA,≤ 0.026
23,CUCUCGGUAGCCAAGUUGGUUUAAGGCGCAAGGCUUUAAUUUAUCACUACGAAAUCUUGAGAUCGCGCGUUCGACUCGCCCCCGGGAGAUUUUUUCCUCGAGCAA,0.0263
24,CUCUCGGUAGCCAAGUUGGUUUAAGGCGCAAGUCUUUAAUUUAUCACUACGAAAUCUUGUGAUCGGGCGUUCGACUCGCCCCCGGGAGAUUUUUUCCUCGAGCAA,0.204
25,CUCUCGGUAGCCAAGUUGGUUUAAGGCGCAAGGCUUUAAUUUAUCACUACGAAAUCAUGAGAUCGGGCGUUCGACUCGCCCCCGGGAGAUUUUUUCCUCGAGCAA,≤ 0.026
26,CUCUCGGUAGCCAAGUUGGUUUAAGGCGCAAGAGUUUAAUUUAUCACUACGAAAUCUUGAGAUCGGGCGUUCGUCUCGCCCCCGGGAGAUUUUUUCCUCGAGCAA,≤ 0.026
27,CUCUCGGUAGCCAAGUUGGUUUAAGGCGCAAGAAUUUAAUUUAUCACUACGAAAUCUUGAGAACGGGCGUUCGACUCGCCCGCGGGAGAUUUUUUCCUCGAGCAA,≤ 0.026

# — the RNAGym collection of RNA variant scans (doi:10.1101/gad.245936.114)
